These results are taken from ChEMBL document CHEMBL1126908, “Synthesis and evaluation of new 6-amino-substituted benzo[c]phenanthridine derivatives” (J Med Chem, 1993).

Test [1] in a line: Cytotoxicity was measured on human mammary adenocarcinoma cells(Calc 18). It counts as functional, cell-based. The method, boiled down: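 Human mammary adenocarcinoma Calc 18 cells exposed to various drug concentrations for 96 h at 37 °C. Viability read by neutral red staining. IC50 is the concentration giving 50% growth inhibition.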
The next test has as its system L1210. Nature of the test: Cytotoxicity against murine lymphoblastic leukemia cells (L1210). It counts as functional, cell-based. The following applies: Mus musculus. In outline:
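Murine L1210 cells grown in Dulbecco's MEM with 10% fetal calf serum at 37 °C, 5% CO2. Cells seeded, then after 24 h compounds added in duplicate at various concentrations and incubated 24 h. Cells counted by Coulter counter. IC50 taken as the dose giving 50% growth inhibition, extrapolated from regression curves of non-toxic experimental points.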

Test [2] addresses DNA topoisomerase 2-beta (Homo sapiens) (UniProt Q02880). Nature of the test: Inhibition of topoisomerase II. To be noted: Bos taurus. In outline: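 Topoisomerase I or II purified from calf thymus, tested in a DNA cleavage assay. Read-out is the minimal inhibitory concentration (μM), meaning the lowest concentration that gives detectable stimulation of DNA cleavage.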
The nature of test [3]: The ratio of the mean survival time of treated animals on the mean survival time of controls multiplied by 100.It is measured at dose of 20 mg/kg; T/C value. It counts as functional. The method, boiled down:
(§1)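 Female BDF1 mice inoculated IP with 10⁶ P388 leukemia cells on day 0, with 10 controls and 6 mice per test group. Compounds given IP as 0.2-mL PBS solutions on days 1, 3 and 7. T/C = mean survival time of treated mice / mean survival time of controls × 100.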

The nature of test [4]: The ratio of the mean survival time of treated animals on the mean survival time of controls multiplied by 100.It is measured at dose of 5 mg/kg; T/C value. It counts as functional. The method, boiled down: as §1
The nature of test [5]: The ratio of the mean survival time of treated animals on the mean survival time of controls multiplied by 100.It is measured at dose of 10 mg/kg; T/C value. It counts as functional. In outline:
as §1

Test [6] in a line: The ratio of the mean survival time of treated animals on the mean survival time of controls multiplied by 100.It is measured at dose of 40 mg/kg; T/C value. It counts as functional. The method, boiled down:
as §1

Test [7] has as its system P388. Nature of the test: (§2) Cytotoxicity was measured on murine leukemia p388. It counts as functional, cell-based. To be noted: Mus musculus. In outline:
(§3)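 Cells (P388, or camptothecin-resistant P388 CPT0.3) incubated 96 h at 37 °C with various drug concentrations. Viability read by neutral red staining. IC50 taken as the concentration giving 50% growth inhibition.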

Test [8] has as its system P388. The test can be described thus: (§4) Cytotoxicity was measured on murine leukemia p388 CPT 0.3. It counts as functional, cell-based. To be noted: Mus musculus. The method, boiled down:
as §3

In test [9] the test system is P388. Described as §2. It counts as functional. To be noted: Mus musculus. The method, boiled down: as §3
The subject of test [10] is P388. The description is as §4. It counts as functional. The following applies: Mus musculus. The method, boiled down: as §3
Test [11] can be described thus: The ratio of the mean survival time of treated animals on the mean survival time of controls multiplied by 100.It is measured at dose of 100 mg/kg; T/C value. It counts as functional. The method, boiled down:
as §1

Test [12] deals with P388 leukemia cells (Mus musculus). The test can be described thus: Cytotoxicity was measured on cultured murine leukemia cells (P388).

pIC50: −log10 of the molar value. In brackets after ≈: the same amount, converted by molar mass.

Chain of DNA topoisomerase 2-beta (Homo sapiens) (Q02880 whole entry): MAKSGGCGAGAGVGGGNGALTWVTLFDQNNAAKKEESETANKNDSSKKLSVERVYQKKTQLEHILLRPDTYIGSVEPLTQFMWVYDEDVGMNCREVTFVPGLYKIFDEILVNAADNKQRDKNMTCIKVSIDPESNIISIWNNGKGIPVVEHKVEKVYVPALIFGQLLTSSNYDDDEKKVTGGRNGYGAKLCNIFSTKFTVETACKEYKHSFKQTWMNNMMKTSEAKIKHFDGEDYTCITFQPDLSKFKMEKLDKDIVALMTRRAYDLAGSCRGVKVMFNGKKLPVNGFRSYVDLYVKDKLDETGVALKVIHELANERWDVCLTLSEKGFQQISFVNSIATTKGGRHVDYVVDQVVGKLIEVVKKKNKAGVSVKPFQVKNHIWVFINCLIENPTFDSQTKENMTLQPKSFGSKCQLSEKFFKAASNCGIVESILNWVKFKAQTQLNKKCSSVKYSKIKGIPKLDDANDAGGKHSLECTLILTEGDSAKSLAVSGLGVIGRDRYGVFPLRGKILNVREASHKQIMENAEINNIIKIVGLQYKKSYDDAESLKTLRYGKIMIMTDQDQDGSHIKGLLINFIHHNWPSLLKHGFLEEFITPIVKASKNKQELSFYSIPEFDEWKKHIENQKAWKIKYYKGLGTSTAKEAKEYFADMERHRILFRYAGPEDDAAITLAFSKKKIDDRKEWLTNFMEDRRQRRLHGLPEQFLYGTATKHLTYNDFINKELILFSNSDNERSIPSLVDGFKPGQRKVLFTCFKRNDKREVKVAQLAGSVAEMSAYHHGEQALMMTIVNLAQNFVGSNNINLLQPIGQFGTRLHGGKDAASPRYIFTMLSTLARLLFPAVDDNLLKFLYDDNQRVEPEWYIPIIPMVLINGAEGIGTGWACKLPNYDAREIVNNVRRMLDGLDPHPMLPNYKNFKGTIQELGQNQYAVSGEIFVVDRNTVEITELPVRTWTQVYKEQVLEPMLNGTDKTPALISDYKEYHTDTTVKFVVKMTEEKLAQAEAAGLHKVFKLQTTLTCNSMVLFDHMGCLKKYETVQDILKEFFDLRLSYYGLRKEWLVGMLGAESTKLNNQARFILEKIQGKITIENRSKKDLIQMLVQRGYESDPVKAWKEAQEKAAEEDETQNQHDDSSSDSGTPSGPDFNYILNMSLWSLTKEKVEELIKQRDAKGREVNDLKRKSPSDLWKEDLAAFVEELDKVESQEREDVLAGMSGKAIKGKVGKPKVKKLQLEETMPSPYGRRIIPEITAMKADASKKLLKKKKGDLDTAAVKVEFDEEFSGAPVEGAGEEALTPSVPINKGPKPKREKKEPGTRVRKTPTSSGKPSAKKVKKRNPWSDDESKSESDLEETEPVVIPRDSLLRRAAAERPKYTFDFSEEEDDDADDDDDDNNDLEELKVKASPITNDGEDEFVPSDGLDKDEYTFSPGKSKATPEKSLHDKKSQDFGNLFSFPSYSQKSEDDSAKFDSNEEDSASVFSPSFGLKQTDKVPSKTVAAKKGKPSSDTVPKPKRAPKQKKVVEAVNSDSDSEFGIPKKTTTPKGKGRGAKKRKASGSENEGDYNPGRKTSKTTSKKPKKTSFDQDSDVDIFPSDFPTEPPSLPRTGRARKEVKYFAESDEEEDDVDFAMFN

For `CN(C)CCNc1nc2c3ccc(O)cc3ccc2c2ccc(O)cc12`, the negative logarithm of the IC50 (pIC50) (usually the IC50 on a negative log10 scale, so that one unit is a factor of ten) was 6.00 in test [1] and 6.30 in the test on L1210. The compound also came in with an MIC in test [2] of 3 µM (≈ 1.04 µg/mL). For the same compound, the Ratio was found to be 111 in test [3], 119 in test [4] and 111 in [5].
In the case of `COc1cc([C@@H]2c3cc4c(cc3[C@@H](O[C@@H]3O[C@@H]5CO[C@@H](C)O[C@H]5[C@H](O)[C@H]3O)[C@H]3COC(=O)[C@H]23)OCO4)cc(OC)c1O`, the MIC in test [2] is 0.1 µM (≈ 0.0589 µg/mL).
For `CN(C)CCNc1nc2c3cc(O)ccc3ccc2c2ccccc12`, the pIC50 in test [1] was 5.52; with L1210, 6.30. Also, the MIC in test [2] came to 10 µM (≈ 3.31 µg/mL). The Ratio was determined as 102 in test [3], 92 in [4] and 83 in [5].
For `CN(C)CCNc1nc2c3ccc(O)cc3ccc2c2ccccc12`, the figures for the negative logarithm of the IC50 (pIC50) (in test [1]; in the test on L1210) were 6.00 and 6.30, respectively. In test [2], this compound showed an MIC of 1 µM (≈ 0.331 µg/mL). In addition, the Ratio is 118 in test [3], 101 in [6], 93 in test [4] and 138 in test [5].
In the case of `COc1ccc2c(c1)c(NCCN(C)C)nc1c3ccc(O)cc3ccc21`, the pIC50 in [1] was 5.82. The same compound showed an MIC in [2] of 10 µM (≈ 3.61 µg/mL).
The compound `COc1ccc2ccc3c4ccccc4c(NCCN(C)C)nc3c2c1` had a pIC50 with L1210 of 5.60.
Turning to `COc1cc2c(ccc3c4cc(OC)c(OC)cc4c[n+](C)c23)cc1O.[Cl-]` [FAGARONINE], the pIC50 was 5.70 in the test with L1210, 5.70 in the test on P388 [7] and less than 5.00 in the test with P388 [8]. In addition, the concentration for an effect of 90% (IC90) (in general, the point of the concentration-response curve where the effect stands at 90%) is 6 µM in the test on P388 [9] and more than 10 µM with P388 [10]. In addition, in test [11], the Ratio came out at 265.
The compound `CC[C@@]1(O)C(=O)OCc2c1cc1n(c2=O)Cc2cc3ccccc3nc2-1` [CAMPTOTHECIN] returned an MIC in test [2] of more than 100 µM. The compound also gave a pIC50 in [12] of 7.82.
Regarding `COc1ccc2c(ccc3c4ccccc4c(NCCCN(C)C)nc23)c1`, the negative logarithm of the IC50 (pIC50) was 5.60 in [1] and 5.47 with L1210. The compound also had an MIC in test [2] of more than 10 µM.
As to `COc1ccc2c(ccc3c4ccccc4c(NCCN(C)C)nc23)c1`, the negative-log IC50 (pIC50) (in test [1]; in the test on L1210) was 5.52 in each case. Further, in test [2], the MIC is 10 µM (≈ 3.45 µg/mL).
Turning to `COc1ccc2c(ccc3c4ccc(OC)cc4c(NCCN(C)C)nc23)c1`, the negative-log IC50 (pIC50) in [1] was 5.82; in the test with L1210, 5.77. In addition, in test [2], the MIC was 10 µM (≈ 3.75 µg/mL).
For `COc1cc2c(NCCN(C)C)nc3c4cc5c(cc4ccc3c2cc1OC)OCO5`, the negative-log IC50 (pIC50) is 6.22 in [1], 6.52 with L1210, 6.05 in the test on P388 [7] and 6.82 in the test with P388 [8]. In addition, the 90% effect concentration (IC90) in the test with P388 [9] and in the test with P388 [10] was 3.5 µM each time. Besides, in [2], the MIC came out at 1 µM (≈ 0.419 µg/mL). The figures for the Ratio in test [3], in test [4] and in test [5] were 92, 99 and 103, respectively.
Turning to `COc1ccc2c(ccc3c4ccc(OC)cc4c(NCCCN(C)C)nc23)c1`, the pIC50 in test [1] was 5.52; with L1210, 5.60. For the same compound, in test [2], the MIC is more than 10 µM.
Take `COc1cc2ccc3c4cc(OC)c(OC)cc4c(NCCN(C)C)nc3c2cc1OC`: the pIC50 is 5.52 in [1] and less than 5.30 in the test with L1210. In test [2], this compound came in with an MIC of more than 10 µM.
In the case of `CN(C)CCCNc1nc2c3cc(O)ccc3ccc2c2ccccc12`, the pIC50 was 5.60 in test [1] and 5.47 in the test with L1210. The compound further registered an MIC in test [2] of more than 10 µM. Further, the Ratio amounted to 73 in [3], 91 in test [4] and 90 in test [5].
On to `CN(C)CCCNc1nc2c3ccc(O)cc3ccc2c2ccc(O)cc12`, for which the figures for the pIC50 (in [1]; in the test with L1210) were less than 5.00 and 5.35, respectively. In test [2], this compound displayed an MIC of 10 µM (≈ 3.61 µg/mL).
Compound `CN(C)CCNc1nc2c3ccccc3ccc2c2ccccc12` had a pIC50 in the test on L1210 of less than 4.05.
As to `COc1ccc2ccc3c4ccccc4c(NCCCN(C)C)nc3c2c1`, the pIC50 with L1210 was 5.59.
On to `CN(C)CCCNc1nc2c3ccc(O)cc3ccc2c2ccccc12`, for which the pIC50 in [1] was 5.52; in the test on L1210, 5.59. In addition, the MIC in [2] is more than 10 µM.
